According to the RNAGym collection of RNA variant scans (doi:10.1038/s41586-018-0170-7):

B1: tRNA (parent)
chain: GUUCCGUUGGCGUAAUGGUAACGCGUCUCCCUCCUAAGGAGAAGACUGCGGGUUCGAGUCCCGUACGGAACG

Variants of: B1
Test: yeast fitness, log relative to wild type (ln ratio); higher = fitter; tRNA-Arg(CCU), competitive growth, 37 C, 1 M NaCl
How it was run: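 Variants were counted by 125 bp paired-end Illumina sequencing after pools of a combinatorial tRNA-Arg(CCU) library, held on a HIS3 centromeric plasmid in BY4742 lacking the chromosomal gene, grew ~6.5 generations (~26.5 h) in SC-HIS 1M NaCl at 37 °C. Each genotype's fitness is the natural log of its generations relative to the wild type's. Generations were OD-scaled log2 output/input frequencies, inverse-variance weighted over replicates.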
For AUUCCGUUGGCGUAAUGGUAACGCGUUUCCCUCCUAAGGAGACGACUGCGGGUUCGAGUCCCGUACGGGGUG, the “yeast fitness (ln)” value was -0.299. In the case of AUUCCGUUGGCGUAAUGGUAACGCGUUUCCCUCCUAAGGAGACGAUUGCGGGUUCGAGUCCCGUAAGGGGCG, the “yeast fitness (ln)” value is reported as -0.189. For AUUCCGUUGGCGUAAUGGUAACGCGUUUCCCUCCUAAGGAGACGAUUGCGGGUUCGAGUCCCGUAAGGGUCG, the “yeast fitness (ln)” value was -0.352. For AUUCCGUUGGCGUAAUGGUAACGCGUCUCCCUCCUAAGGAGACGACUGCGGGUUCGAGUCCCGUAUGGGAUG, the “yeast fitness (ln)” value was -0.377. For AUUCCGUUGGCGUAAUGGUAACGCGUUUCCCUCCUAAGGAGACGAUUGCGGGUUCGAGUCCCGUAUGGGAUG, the “yeast fitness (ln)” value was -0.361. With AUUCCGUUGGCGUAAUGGUAACGCGUUUCCCUCCUAAGGAGACGACUGCGGGUUCGAGUCCCGUACGGAACG the “yeast fitness (ln)” value was -0.163. For AUUCCGUUGGCGUAAUGGUAACGCGUUUCCCUCCUAAGGAGACGACUGCGGGUUCGAGUCCCGUACGGGACG, the “yeast fitness (ln)” value was -0.138. In the case of AUUCCGUUGGCGUAAUGGUAACGCGUCUCCCUCCUAAGGAGACGACUGCGGGUUCGAGUCCCGUACGGAAUG, the “yeast fitness (ln)” value is reported as -0.0202. In the case of AUUCCGUUGGCGUAAUGGUAACGCGUCUCCCUCCUAAGGAGACGACUGCGGGUUCGAGUCCCGUAUGGAACG, the “yeast fitness (ln)” value is reported as -0.172. For AUUCCGUUGGCGUAAUGGUAACGCGUUUCCCUCCUAAGGAGACGAUUGCGGGUUCGAGUCCCGUACGGGGUG, the “yeast fitness (ln)” value was -0.336. With AUUCCGUUGGCGUAAUGGUAACGCGUCUCCCUCCUAAGGAGACGACUGCGGGUUCGAGUCCCGUAAGGAGUG the “yeast fitness (ln)” value was -0.164. With AUUCCGUUGGCGUAAUGGUAACGCGUCUCCCUCCUAAGGAGAAGACUGCGGGUUCGAGUCCCGUACGGAGCG the “yeast fitness (ln)” value was -0.204. For AUUCCGUUGGCGUAAUGGUAACGCGUCUCCCUCCUAAGGAGAAGACUGCGGGUUCGAGUCCCGUACGGAUCG, the “yeast fitness (ln)” value was -0.044. With AUUCCGUUGGCGUAAUGGUAACGCGUCUCCCUCCUAAGGAGACGACUGCGGGUUCGAGUCCCGUAUGGAAUG the “yeast fitness (ln)” value was -0.289. For AUUCCGUUGGCGUAAUGGUAACGCGUCUCCCUCCUAAGGAGAAGACUGCGGGUUCGAGUCCCGUACGGGACG, the “yeast fitness (ln)” value was -0.141. For AUUCCGUUGGCGUAAUGGUAACGCGUCUCCCUCCUAAGGAGACGACUGCGGGUUCGAGUCCCGUAAGGAGCG, the “yeast fitness (ln)” value was -0.19. For AUUCCGUUGGCGUAAUGGUAACGCGUCUCCCUCCUAAGGAGACGACUGCGGGUUCGAGUCCCGUAAGGAUCG, the “yeast fitness (ln)” value was -0.129. For AUUCCGUUGGCGUAAUGGUAACGCGUUUCCCUCCUAAGGAGACGAUUGCGGGUUCGAGUCCCGUACGGAGUG, the “yeast fitness (ln)” value was -0.153. With AUUCCGUUGGCGUAAUGGUAACGCGUCUCCCUCCUAAGGAGACGAUUGCGGGUUCGAGUCCCGUAUGGAUCG the “yeast fitness (ln)” value was -0.124. In the case of AUUCCGUUGGCGUAAUGGUAACGCGUCUCCCUCCUAAGGAGACGAUUGCGGGUUCGAGUCCCGUAUGGAGCG, the “yeast fitness (ln)” value is reported as -0.1. For AUUCCGUUGGCGUAAUGGUAACGCGUCUCCCUCCUAAGGAGAAGACUGCGGGUUCGAGUCCCGUACGGAGUG, the “yeast fitness (ln)” value was -0.0244. In the case of AUUCCGUUGGCGUAAUGGUAACGCGUCUCCCUCCUAAGGAGACGACUGCGGGUUCGAGUCCCGUAUGGAGUG, the “yeast fitness (ln)” value is reported as -0.235. With AUUCCGUUGGCGUAAUGGUAACGCGUUUCCCUCCUAAGGAGACGAUUGCGGGUUCGAGUCCCGUAUGGGGCG the “yeast fitness (ln)” value was -0.188. For AUUCCGUUGGCGUAAUGGUAACGCGUUUCCCUCCUAAGGAGACGAUUGCGGGUUCGAGUCCCGUAUGGGUCG, the “yeast fitness (ln)” value was -0.4. In the case of AUUCCGUUGGCGUAAUGGUAACGCGUUUCCCUCCUAAGGAGACGAUUGCGGGUUCGAGUCCCGUAAGGAGCG, the “yeast fitness (ln)” value is reported as -0.248. With AUUCCGUUGGCGUAAUGGUAACGCGUUUCCCUCCUAAGGAGACGAUUGCGGGUUCGAGUCCCGUAAGGAUCG the “yeast fitness (ln)” value was -0.155. In the case of AUUCCGUUGGCGUAAUGGUAACGCGUCUCCCUCCUAAGGAGACGACUGCGGGUUCGAGUCCCGUAAGGAUUG, the “yeast fitness (ln)” value is reported as -0.321. With AUUCCGUUGGCGUAAUGGUAACGCGUUUCCCUCCUAAGGAGACGACUGCGGGUUCGAGUCCCGUACGGAUUG the “yeast fitness (ln)” value was -0.269. With AUUCCGUUGGCGUAAUGGUAACGCGUUUCCCUCCUAAGGAGACGACUGCGGGUUCGAGUCCCGUACGGGUUG the “yeast fitness (ln)” value was -0.406. With AUUCCGUUGGCGUAAUGGUAACGCGUCUCCCUCCUAAGGAGAAGACUGCGGGUUCGAGUCCCGUACGGGGUG the “yeast fitness (ln)” value was -0.0385. With AUUCCGUUGGCGUAAUGGUAACGCGUCUCCCUCCUAAGGAGAAGACUGCGGGUUCGAGUCCCGUACGGAUUG the “yeast fitness (ln)” value was -0.0607. For AUUCCGUUGGCGUAAUGGUAACGCGUUUCCCUCCUAAGGAGACGAUUGCGGGUUCGAGUCCCGUAAGGGGUG, the “yeast fitness (ln)” value was -0.305. In the case of AUUCCGUUGGCGUAAUGGUAACGCGUUUCCCUCCUAAGGAGACGAUUGCGGGUUCGAGUCCCGUACGGAUUG, the “yeast fitness (ln)” value is reported as -0.29. For AUUCCGUUGGCGUAAUGGUAACGCGUUUCCCUCCUAAGGAGACGACUGCGGGUUCGAGUCCCGUACGGGGCG, the “yeast fitness (ln)” value was -0.303. With AUUCCGUUGGCGUAAUGGUAACGCGUUUCCCUCCUAAGGAGACGACUGCGGGUUCGAGUCCCGUACGGGUCG the “yeast fitness (ln)” value was -0.389. With AUUCCGUUGGCGUAAUGGUAACGCGUCUCCCUCCUAAGGAGAAGACUGCGGGUUCGAGUCCCGUACGGGAUG the “yeast fitness (ln)” value was -0.0087. For AUUCCGUUGGCGUAAUGGUAACGCGUUUCCCUCCUAAGGAGACGAUUGCGGGUUCGAGUCCCGUACGGGAUG, the “yeast fitness (ln)” value was -0.109. For AUUCCGUUGGCGUAAUGGUAACGCGUUUCCCUCCUAAGGAGAAGACUGCGGGUUCGAGUCCCGUACGGAACG, the “yeast fitness (ln)” value was -0.105.
